Measured values as given in article PMC5089614 (British Journal of Clinical Pharmacology, 2016).
“Also recorded” adds a separate entry of the source.

What was measured:
[1] = Safety/tolerability: adverse events graded by NCI CTCAE v4.03; assay type: in vivo, human
Outline: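 Solid tumour patients got oral test compound by hepatic group: normal 4 mg, moderate 2.3 mg, severe 1.5 mg. Dosing continued in a second part, with escalation allowed up to 4 mg. AEs were monitored from first dose until 30 days after the last dose and graded by CTCAE v4.03. Safety population was all patients with ≥1 dose. Investigators assigned relatedness.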

[2] = cited from earlier work
[3] = moderate impairment 2.3 mg (n = 15)
[4] = n = 1, not attributed to ixazomib
[5] = severe impairment 1.5 mg (n = 20)

CC(C)C[C@H](NC(=O)CNC(=O)c1cc(Cl)ccc1Cl)B(O)O [ixazomib]
Drug-related AEs, patients ([1]; all patients (N = 48)): 46%
Drug-related decreased appetite ([1]; all patients (N = 48)): 8%
Drug-related dehydration ([1]; all patients (N = 48)): 6%
Drug-related diarrhoea ([1]; all patients (N = 48)): 6%
Drug-related fatigue ([1]; all patients (N = 48)): 8%
Drug-related nausea ([1]; all patients (N = 48)): 17%
Drug-related vomiting ([1]; all patients (N = 48)): 10%
drug-related serious dehydration ([1]; all patients (N = 48)): 4%
drug-related serious dyspnoea ([1]; all patients (N = 48)): 2%
drug-related serious fall ([1]; all patients (N = 48)): 2%
drug-related serious oesophageal ulcer ([1]; all patients (N = 48)): 2%
grade 3 drug-related anaemia ([1]; all patients (N = 48)): 2%
grade 3 drug-related dehydration ([1]; all patients (N = 48)): 6%
grade 3 drug-related fall ([1]; all patients (N = 48)): 2%
grade 3 drug-related fatigue ([1]; all patients (N = 48)): 4%
grade 4 drug-related AE ([1]; all patients (N = 48)): no drug‐related grade 4 adverse events; also recorded: no patient had a grade 4 drug‐related AE
patients with serious AEs ([1]; all patients (N = 48)): 65%
rate of on-study deaths ([1]; all patients (N = 48)): 29%
on-study deaths, number ([1]; all patients, none related to ixazomib, all related to progressive disease): 14
patients with drug-related serious AEs ([1]; five serious AEs in four patients): 8%
incidence of drug-related grade ≥3 AEs ([1]; moderate hepatic impairment, 2.3 mg): 20%
Abdominal pain, any-grade TEAE [1, 3]: 2 (13) n (%)
Acute renal failure, any-grade TEAE [1, 3]: 1 (7) n (%)
Acute renal failure, grade ≥3 TEAE [1, 3]: 1 (7) n (%)
Anaemia, any-grade TEAE [1, 3]: 3 (20) n (%)
Anaemia, grade ≥3 TEAE [1, 3]: 1 (7) n (%)
Any-grade AE [1, 3]: 15 (100) n (%)
Ascites, any-grade TEAE [1, 3]: 3 (20) n (%)
Ascites, grade ≥3 TEAE [1, 3]: 2 (13) n (%)
Back pain, any-grade TEAE [1, 3]: 0 n (%)
Cough, any-grade TEAE [1, 3]: 2 (13) n (%)
Decreased appetite, any-grade TEAE [1, 3]: 2 (13) n (%)
Dehydration, any-grade TEAE [1, 3]: 2 (13) n (%)
Dehydration, grade ≥3 TEAE [1, 3]: 2 (13) n (%)
Diarrhoea, any-grade TEAE [1, 3]: 1 (7) n (%)
Dyspnoea, any-grade TEAE [1, 3]: 3 (20) n (%)
Fatigue, any-grade TEAE [1, 3]: 4 (27) n (%)
Fatigue, grade ≥3 TEAE [1, 3]: 1 (7) n (%)
Grade ≥3 AE [1, 3]: 13 (87) n (%)
Hyperbilirubinaemia, any-grade TEAE [1, 3]: 5 (33) n (%)
Hyperbilirubinaemia, grade ≥3 TEAE [1, 3]: 5 (33) n (%)
Hyperkalaemia, any-grade TEAE [1, 3]: 2 (13) n (%)
Hypotension, any-grade TEAE [1, 3]: 1 (7) n (%)
Hypotension, grade ≥3 TEAE [1, 3]: 1 (7) n (%)
Insomnia, any-grade TEAE [1, 3]: 2 (13) n (%)
Leukocytosis, grade ≥3 TEAE [1, 3]: 1 (7) n (%)
Nausea, any-grade TEAE [1, 3]: 4 (27) n (%)
Peripheral oedema, any-grade TEAE [1, 3]: 9 (60) n (%)
Pyrexia, any-grade TEAE [1, 3]: 2 (13) n (%)
Upper abdominal pain, any-grade TEAE [1, 3]: 1 (7) n (%)
Vomiting, any-grade TEAE [1, 3]: 2 (13) n (%)
discontinuation owing to acute hepatic failure [1, 4]: 2%
discontinuation owing to acute renal failure [1, 4]: 2%
discontinuation owing to axillary pain/groin pain [1, 4]: 2%
discontinuation owing to confusional state [1, 4]: 2%
discontinuation owing to peritoneal haemorrhage [1, 4]: 2%
discontinuation owing to progression of pancreatic carcinoma [1, 4]: 2%
Abdominal pain, any-grade TEAE ([1]; normal function 4 mg (n = 13)): 2 (15) n (%)
Acute renal failure, any-grade TEAE ([1]; normal function 4 mg (n = 13)): 0 n (%)
Acute renal failure, grade ≥3 TEAE ([1]; normal function 4 mg (n = 13)): 0 n (%)
Anaemia, any-grade TEAE ([1]; normal function 4 mg (n = 13)): 2 (15) n (%)
Anaemia, grade ≥3 TEAE ([1]; normal function 4 mg (n = 13)): 1 (8) n (%)
Any-grade AE ([1]; normal function 4 mg (n = 13)): 13 (100) n (%)
Ascites, any-grade TEAE ([1]; normal function 4 mg (n = 13)): 0 n (%)
Ascites, grade ≥3 TEAE ([1]; normal function 4 mg (n = 13)): 0 n (%)
Back pain, any-grade TEAE ([1]; normal function 4 mg (n = 13)): 2 (15) n (%)
Cough, any-grade TEAE ([1]; normal function 4 mg (n = 13)): 1 (8) n (%)
Decreased appetite, any-grade TEAE ([1]; normal function 4 mg (n = 13)): 7 (54) n (%)
Dehydration, any-grade TEAE ([1]; normal function 4 mg (n = 13)): 3 (23) n (%)
Dehydration, grade ≥3 TEAE ([1]; normal function 4 mg (n = 13)): 0 n (%)
Diarrhoea, any-grade TEAE ([1]; normal function 4 mg (n = 13)): 4 (31) n (%)
Dyspnoea, any-grade TEAE ([1]; normal function 4 mg (n = 13)): 4 (31) n (%)
Fatigue, any-grade TEAE ([1]; normal function 4 mg (n = 13)): 6 (46) n (%)
Fatigue, grade ≥3 TEAE ([1]; normal function 4 mg (n = 13)): 2 (15) n (%)
Grade ≥3 AE ([1]; normal function 4 mg (n = 13)): 6 (46) n (%)
Hyperbilirubinaemia, any-grade TEAE ([1]; normal function 4 mg (n = 13)): 0 n (%)
Hyperbilirubinaemia, grade ≥3 TEAE ([1]; normal function 4 mg (n = 13)): 0 n (%)
Hyperkalaemia, any-grade TEAE ([1]; normal function 4 mg (n = 13)): 1 (8) n (%)
Hypotension, any-grade TEAE ([1]; normal function 4 mg (n = 13)): 0 n (%)
Hypotension, grade ≥3 TEAE ([1]; normal function 4 mg (n = 13)): 0 n (%)
Insomnia, any-grade TEAE ([1]; normal function 4 mg (n = 13)): 3 (23) n (%)
Leukocytosis, grade ≥3 TEAE ([1]; normal function 4 mg (n = 13)): 0 n (%)
Nausea, any-grade TEAE ([1]; normal function 4 mg (n = 13)): 9 (69) n (%)
Peripheral oedema, any-grade TEAE ([1]; normal function 4 mg (n = 13)): 2 (15) n (%)
Pyrexia, any-grade TEAE ([1]; normal function 4 mg (n = 13)): 1 (8) n (%)
Upper abdominal pain, any-grade TEAE ([1]; normal function 4 mg (n = 13)): 2 (15) n (%)
Vomiting, any-grade TEAE ([1]; normal function 4 mg (n = 13)): 7 (54) n (%)
incidence of drug-related grade ≥3 AEs ([1]; normal hepatic function, 4 mg): 23%
incidence of peripheral neuropathy (PN) ([1]; one patient, grade 2, treatment-related, history of neuropathy): 2%
patients with rash-related AEs ([1]; seven events in total, all grade 1 or 2, none serious): Five
on-study deaths, number ([1]; severe hepatic impairment group): eight
incidence of drug-related grade ≥3 AEs ([1]; severe hepatic impairment, 1.5 mg): 5%
Abdominal pain, any-grade TEAE [1, 5]: 2 (10) n (%)
Acute renal failure, any-grade TEAE [1, 5]: 6 (30) n (%)
Acute renal failure, grade ≥3 TEAE [1, 5]: 5 (25) n (%)
Anaemia, any-grade TEAE [1, 5]: 3 (15) n (%)
Anaemia, grade ≥3 TEAE [1, 5]: 2 (10) n (%)
Any-grade AE [1, 5]: 20 (100) n (%)
Ascites, any-grade TEAE [1, 5]: 3 (15) n (%)
Ascites, grade ≥3 TEAE [1, 5]: 2 (10) n (%)
Back pain, any-grade TEAE [1, 5]: 3 (15) n (%)
Cough, any-grade TEAE [1, 5]: 3 (15) n (%)
Decreased appetite, any-grade TEAE [1, 5]: 1 (5) n (%)
Dehydration, any-grade TEAE [1, 5]: 3 (15) n (%)
Dehydration, grade ≥3 TEAE [1, 5]: 2 (10) n (%)
Diarrhoea, any-grade TEAE [1, 5]: 1 (5) n (%)
Dyspnoea, any-grade TEAE [1, 5]: 4 (20) n (%)
Fatigue, any-grade TEAE [1, 5]: 5 (25) n (%)
Fatigue, grade ≥3 TEAE [1, 5]: 1 (5) n (%)
Grade ≥3 AE [1, 5]: 18 (90) n (%)
Hyperbilirubinaemia, any-grade TEAE [1, 5]: 5 (25) n (%)
Hyperbilirubinaemia, grade ≥3 TEAE [1, 5]: 5 (25) n (%)
Hyperkalaemia, any-grade TEAE [1, 5]: 2 (10) n (%)
Hypotension, any-grade TEAE [1, 5]: 4 (20) n (%)
Hypotension, grade ≥3 TEAE [1, 5]: 2 (10) n (%)
Insomnia, any-grade TEAE [1, 5]: 1 (5) n (%)
Leukocytosis, grade ≥3 TEAE [1, 5]: 2 (10) n (%)
Nausea, any-grade TEAE [1, 5]: 5 (25) n (%)
Peripheral oedema, any-grade TEAE [1, 5]: 4 (20) n (%)
Pyrexia, any-grade TEAE [1, 5]: 4 (20) n (%)
Upper abdominal pain, any-grade TEAE [1, 5]: 2 (10) n (%)
Vomiting, any-grade TEAE [1, 5]: 4 (20) n (%)
Abdominal pain, any-grade TEAE ([1]; total (N = 48)): 6 (13) n (%)
Acute renal failure, any-grade TEAE ([1]; total (N = 48)): 7 (15) n (%)
Acute renal failure, grade ≥3 TEAE ([1]; total (N = 48)): 6 (13) n (%)
Anaemia, any-grade TEAE ([1]; total (N = 48)): 8 (17) n (%)
Anaemia, grade ≥3 TEAE ([1]; total (N = 48)): 4 (8) n (%)
Any-grade AE ([1]; total (N = 48)): 48 (100) n (%)
Ascites, any-grade TEAE ([1]; total (N = 48)): 6 (13) n (%)
Ascites, grade ≥3 TEAE ([1]; total (N = 48)): 4 (8) n (%)
Back pain, any-grade TEAE ([1]; total (N = 48)): 5 (10) n (%)
Cough, any-grade TEAE ([1]; total (N = 48)): 6 (13) n (%)
Decreased appetite, any-grade TEAE ([1]; total (N = 48)): 10 (21) n (%)
Dehydration, any-grade TEAE ([1]; total (N = 48)): 8 (17) n (%)
Dehydration, grade ≥3 TEAE ([1]; total (N = 48)): 4 (8) n (%)
Diarrhoea, any-grade TEAE ([1]; total (N = 48)): 6 (13) n (%)
Dyspnoea, any-grade TEAE ([1]; total (N = 48)): 11 (23) n (%)
Fatigue, any-grade TEAE ([1]; total (N = 48)): 15 (31) n (%)
Fatigue, grade ≥3 TEAE ([1]; total (N = 48)): 4 (8) n (%)
Grade ≥3 AE ([1]; total (N = 48)): 37 (77) n (%)
Hyperbilirubinaemia, any-grade TEAE ([1]; total (N = 48)): 10 (21) n (%)
Hyperbilirubinaemia, grade ≥3 TEAE ([1]; total (N = 48)): 10 (21) n (%)
Hyperkalaemia, any-grade TEAE ([1]; total (N = 48)): 5 (10) n (%)
Hypotension, any-grade TEAE ([1]; total (N = 48)): 5 (10) n (%)
Hypotension, grade ≥3 TEAE ([1]; total (N = 48)): 3 (6) n (%)
Insomnia, any-grade TEAE ([1]; total (N = 48)): 6 (13) n (%)
Leukocytosis, grade ≥3 TEAE ([1]; total (N = 48)): 3 (6) n (%)
Nausea, any-grade TEAE ([1]; total (N = 48)): 18 (38) n (%)
Peripheral oedema, any-grade TEAE ([1]; total (N = 48)): 15 (31) n (%)
Pyrexia, any-grade TEAE ([1]; total (N = 48)): 7 (15) n (%)
Upper abdominal pain, any-grade TEAE ([1]; total (N = 48)): 5 (10) n (%)
Vomiting, any-grade TEAE ([1]; total (N = 48)): 13 (27) n (%)
half-life ([2]; after oral dosing): 4 to 9 days
renal clearance [2]: 0 to 0.51 L/h
median time to reach peak concentration (T max) ([2]; clinical studies): 30 to 120 min
effect of mild hepatic impairment on PK ([2]; population PK analysis, cancer patients, NCI ODWG criteria): no clinically relevant PK changes
effect of mild and moderate renal impairment on PK ([2]; population PK analysis, creatinine clearance ≥30 ml min^−1): did not alter ixazomib PK
